According to ChEMBL document CHEMBL4411270, “Discovery of Nonquinone Substrates for NAD(P)H: Quinone Oxidoreductase 1 (NQO1) as Effective Intracellular ROS Generators for the Treatment of Drug-Resistant Non-Small-Cell Lung Cancer” (J Med Chem, 2018):
Active and inactive are the calls of the source. The calls are words filed in the database; no cut-off is given here.

Columns and labels:
A549/TR [1] = experiment: Induction of apoptosis in human A549/TR cells expressing NQO1 assessed as viable cells at 5 uM after 24 hrs by Annexin V-FITC/propidium iodide based flow cytometric analysis (reference value: 93.16%); type: functional; details: read-out: Activity
A549/TR [2] = experiment: Induction of apoptosis in human A549/TR cells expressing NQO1 assessed as necrotic cells at 5 uM after 24 hrs by Annexin V-FITC/propidium iodide based flow cytometric analysis (reference value: 3.91%); type: functional
Procedure, shortened: (§1)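 A549/Taxol cells exposed 24 h to 1, 5 or 10 µM. The 10 µM arms included pretreatment with 50 µM dicoumarol or 10 mM N-acetylcysteine. Cells stained with Annexin V-FITC and propidium iodide, and populations quantified by flow cytometry.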

[3] = Hepatotoxicity in nude mouse xenografted with human A549/TR cells expressing NQO1 assessed as aspartate aminotransferase level at 15 to 30 mg/kg, iv treated every other day for 3 weeks by hematoxylin and eosin staining based optical microscopic analysis; type: toxicity, organism-based; details: in vivo, 504 h
Procedure, shortened: (§2)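 Nude mice bearing A549/Taxol xenografts given saline, 15 or 30 mg/kg by tail-vein injection every other day, or Taxol 2 mg/kg, for 3 weeks. Mice then euthanized. Major organs examined by H&E staining. Blood collected for biochemistry: TP, ALB, GLB, AST, BUN, LDH.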

A549/TR [4] = experiment: Induction of apoptosis in human A549/TR cells expressing NQO1 assessed as necrotic cells at 10 uM treated post NAC addition and measured after 24 hrs by Annexin V-FITC/propidium iodide based flow cytometric analysis (reference value: 3.91%); type: functional; procedure, shortened: as §1
[5] = Toxicity in nude mouse xenografted with human A549/TR cells expressing NQO1 at 15 to 30 mg/kg, iv treated every other day for 3 weeks measured every day; type: organism-based; details: in vivo, 504 h
Procedure, shortened: (§3)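 A549/Taxol xenograft nude mice dosed by tail-vein injection at 15 or 30 mg/kg every other day for three weeks; saline vehicle group. Afterwards mice were euthanized, major organs H&E stained, and blood taken for biochemistry (TP, ALB, GLB, AST, BUN, LDH); tumor tissue assayed for ROS and GSH.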

[6] = Toxicity in nude mouse xenografted with human A549/TR cells expressing NQO1 assessed as damage to lung at 15 to 30 mg/kg, iv treated every other day for 3 weeks by hematoxylin and eosin staining based optical microscopic analysis; type: organism-based; details: in vivo, 504 h; procedure, shortened: as §3
[7] = target: NAD(P)H dehydrogenase [quinone] 1 (Homo sapiens) (UniProt P15559); experiment: Substrate activity at recombinant human NQO1 assessed as ROS generation by measuring umol of cytochrome c utilized per umol of enzyme at 10 uM measured at 2 secs interval for 5 mins in presence of NADPH
[8] = Hepatotoxicity in nude mouse xenografted with human A549/TR cells expressing NQO1 assessed as globulin level at 15 to 30 mg/kg, iv treated every other day for 3 weeks by hematoxylin and eosin staining based optical microscopic analysis; type: toxicity, organism-based; details: in vivo, 504 h; procedure, shortened: as §2
[9] = target: NAD(P)H dehydrogenase [quinone] 1 (Homo sapiens) (UniProt P15559); experiment: Substrate activity at recombinant human NQO1 assessed as reduction in PARP-1 hyperactivation by measuring PAR accumulation at 10 uM by western blot analysis
Procedure, shortened: (§4)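 A549/Taxol cells treated with compound at 10 µM, with or without 50 µM DIC or 10 mM NAC pretreatment, harvested at indicated times; PAR formation by Western blot, plus intracellular ATP and NAD+ levels.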

A549/TR [10] = experiment: Induction of apoptosis in human A549/TR cells expressing NQO1 assessed as necrotic cells at 1 uM after 24 hrs by Annexin V-FITC/propidium iodide based flow cytometric analysis (reference value: 3.91%); type: functional; procedure, shortened: as §1
A549/TR [11] = experiment: Induction of apoptosis in human A549/TR cells expressing NQO1 assessed as late apoptotic cells at 5 uM after 24 hrs by Annexin V-FITC/propidium iodide based flow cytometric analysis (reference value: 2.49%); type: functional; procedure, shortened: as §1
[12] = Toxicity in nude mouse xenografted with human A549/TR cells expressing NQO1 assessed as damage to spleen at 15 to 30 mg/kg, iv treated every other day for 3 weeks by hematoxylin and eosin staining based optical microscopic analysis; type: organism-based; details: in vivo, 504 h; procedure, shortened: as §3
A549/TR [13] = experiment: Antitumor activity against human A549/TR cells expressing NQO1 xenografted in nude mouse assessed as increase in karyprrhexis at 15 to 30 mg/kg, iv treated every other day for 3 weeks by hematoxylin and eosin staining based optical microscopic analysis; type: functional, organism-based
Procedure, shortened: (§5)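 A549/Taxol tumor-bearing nude mice dosed by tail-vein injection every other day for three weeks (15 or 30 mg/kg; Taxol reference 2 mg/kg; vehicle controls). Tumor volume followed over treatment, tumors weighed at end, body weight monitored. Tumor sections stained with H&E for necrosis and karyorrhexis.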

[14] = target: NAD(P)H dehydrogenase [quinone] 1 (Homo sapiens) (UniProt P15559); experiment: Substrate activity at DIC pretreated recombinant human NQO1 assessed as reduction in PARP-1 hyperactivation by measuring PAR accumulation at 10 uM treated for 10 mins measured after 60 mins by western blot analysis; procedure, shortened: as §4
A549/TR [15] = experiment: Induction of apoptosis in human A549/TR cells expressing NQO1 assessed as early apoptotic cells at 1 uM after 24 hrs by Annexin V-FITC/propidium iodide based flow cytometric analysis (reference value: 0.43%); type: functional; procedure, shortened: as §1
[16] = target: NAD(P)H dehydrogenase [quinone] 1 (Homo sapiens) (UniProt P15559); experiment: Substrate activity at NAC pretreated recombinant human NQO1 assessed as reduction in PARP-1 hyperactivation by measuring PAR accumulation at 10 uM treated for 10 mins measured after 60 mins by western blot analysis; procedure, shortened: as §4
A549/TR [17] = experiment: Antitumor activity against human A549/TR cells expressing NQO1 xenografted in nude mouse assessed as tumor volume at 30 m/kg, iv treated every other day for 3 weeks measured every day relative to control; type: functional; procedure, shortened: as §5
A549/TR [18] = experiment: Selectivity ratio of IC50 for test compound cytotoxicity against human A549/TR cells expressing NQO1 in presence of NAC to IC50 for test compound cytotoxicity against human A549/TR cells expressing NQO1 in absence of NAC; type: functional
Procedure, shortened: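 A549/Taxol cells pretreated with 50 µM DIC or 10 mM NAC before compound; MTT viability (4 h compound exposure, 72 h further culture, absorbance 560 nm) gives IC50, compared with IC50 without pretreatment.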

[19] = target: NAD(P)H dehydrogenase [quinone] 1 (Homo sapiens) (UniProt P15559); experiment: Substrate activity at recombinant human NQO1 assessed as induction of ROS generation at 1 to 10 uM treated post DIC addition and measured after 3 hrs by DCF-DA staining based fluorescence laser scanning confocal microscopic analysis
Procedure, shortened: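 A549/Taxol cells seeded at 1 x 10^6 per well, grown 24 h, treated with compound at 1 and 10 µM for 3 h (± pretreatment with 50 µM DIC or 10 mM NAC), loaded with 10 µM DCFH-DA 30 min at 37 °C, fixed in 4% formaldehyde 20 min, PBS washed, imaged by laser scanning confocal microscopy.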

A549/TR [20] = experiment: Induction of apoptosis in human A549/TR cells expressing NQO1 assessed as late apoptotic cells at 10 uM treated post NAC addition and measured after 24 hrs by Annexin V-FITC/propidium iodide based flow cytometric analysis (reference value: 2.49%); type: functional; procedure, shortened: as §1
A549/TR [21] = experiment: Antitumor activity against human A549/TR cells expressing NQO1 xenografted in nude mouse assessed as increase in large areas of necrosis at 15 to 30 mg/kg, iv treated every other day for 3 weeks by hematoxylin and eosin staining based optical microscopic analysis; type: functional, organism-based; procedure, shortened: as §5
[22] = Hepatotoxicity in nude mouse xenografted with human A549/TR cells expressing NQO1 assessed as total protein level at 15 to 30 mg/kg, iv treated every other day for 3 weeks by hematoxylin and eosin staining based optical microscopic analysis; type: toxicity, organism-based; details: in vivo, 504 h; procedure, shortened: as §2

NAD(P)H dehydrogenase [quinone] 1 (Homo sapiens), sequence (P15559 whole entry): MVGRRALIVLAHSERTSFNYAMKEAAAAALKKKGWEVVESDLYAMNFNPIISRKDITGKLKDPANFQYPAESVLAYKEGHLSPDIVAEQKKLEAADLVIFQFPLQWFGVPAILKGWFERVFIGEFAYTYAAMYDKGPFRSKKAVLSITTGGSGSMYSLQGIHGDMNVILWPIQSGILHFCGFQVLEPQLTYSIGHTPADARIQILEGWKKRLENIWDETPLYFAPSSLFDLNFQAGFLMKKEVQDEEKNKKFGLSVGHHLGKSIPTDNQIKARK

N#Cc1nc2c(nc1C#N)-c1cc(F)c(F)cc1C2=O
viability at 5 µM (A549/TR [1]): 49.7%
Activity (A549/TR [2]): 7.42%
Activity [3]: Non-Toxic
Activity (A549/TR [4]): 6.53%
Activity [5]: Non-Toxic
Activity [6]: Non-Toxic
Activity [7]: 1210 µmol/min
Activity [8]: Non-Toxic
Activity [9]: Active
Activity (A549/TR [10]): 7.16%
Activity (A549/TR [11]): 9.28%
Activity [12]: Non-Toxic
Activity (A549/TR [13]): Active
Activity [14]: inactive
Activity (A549/TR [15]): 15.91%
Activity [16]: inactive
T/C (A549/TR [17]): 25.9%
Ratio IC50 (A549/TR [18]): 42 - 55
Activity [19]: inactive
Activity (A549/TR [20]): 2.11%
Activity (A549/TR [21]): Active
Activity [22]: Non-Toxic
